Test results as given in ChEMBL document CHEMBL1139360, “Mechanism of p300 specific histone acetyltransferase inhibition by small molecules” (J Med Chem, 2009).

What was measured:
[1] = target: T1, Histone acetyltransferase p300 (Homo sapiens, UniProt Q09472); assay: Inhibition of HAT p300 catalytic domain activity expressed in Escherichia coli BL21 (DE3) co-transformed with human SirT2 by fluorography/autoradiography assay
[2] = target: T1, Histone acetyltransferase p300; assay: Inhibition of HAT p300 catalytic domain
[3] = target: T1, Histone acetyltransferase p300; assay: Binding affinity to HAT p300 catalytic domain by isothermal titration calorimetry
Procedure, shortened: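 ITC at 20 °C. Ligand at 30–35 μM injected into 3 μM p300 HAT domain in 20 mM Tris-HCl pH 7.5, 0.2 mM EDTA, 100 mM KCl. 35 injections, 2 min apart; the first 1 μL injection was discarded. Ligand-into-buffer and buffer-into-buffer blanks were subtracted, and data fitted to a one-set-of-sites model.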

[4] = target: Histone acetyltransferase KAT2B (Homo sapiens) (UniProt Q92831); assay: Inhibition of HAT PCAF relative to control; design: scale not given: the % may be the effect or the level left
Sequence of Histone acetyltransferase KAT2B (Homo sapiens) (Q92831 whole entry, looked up): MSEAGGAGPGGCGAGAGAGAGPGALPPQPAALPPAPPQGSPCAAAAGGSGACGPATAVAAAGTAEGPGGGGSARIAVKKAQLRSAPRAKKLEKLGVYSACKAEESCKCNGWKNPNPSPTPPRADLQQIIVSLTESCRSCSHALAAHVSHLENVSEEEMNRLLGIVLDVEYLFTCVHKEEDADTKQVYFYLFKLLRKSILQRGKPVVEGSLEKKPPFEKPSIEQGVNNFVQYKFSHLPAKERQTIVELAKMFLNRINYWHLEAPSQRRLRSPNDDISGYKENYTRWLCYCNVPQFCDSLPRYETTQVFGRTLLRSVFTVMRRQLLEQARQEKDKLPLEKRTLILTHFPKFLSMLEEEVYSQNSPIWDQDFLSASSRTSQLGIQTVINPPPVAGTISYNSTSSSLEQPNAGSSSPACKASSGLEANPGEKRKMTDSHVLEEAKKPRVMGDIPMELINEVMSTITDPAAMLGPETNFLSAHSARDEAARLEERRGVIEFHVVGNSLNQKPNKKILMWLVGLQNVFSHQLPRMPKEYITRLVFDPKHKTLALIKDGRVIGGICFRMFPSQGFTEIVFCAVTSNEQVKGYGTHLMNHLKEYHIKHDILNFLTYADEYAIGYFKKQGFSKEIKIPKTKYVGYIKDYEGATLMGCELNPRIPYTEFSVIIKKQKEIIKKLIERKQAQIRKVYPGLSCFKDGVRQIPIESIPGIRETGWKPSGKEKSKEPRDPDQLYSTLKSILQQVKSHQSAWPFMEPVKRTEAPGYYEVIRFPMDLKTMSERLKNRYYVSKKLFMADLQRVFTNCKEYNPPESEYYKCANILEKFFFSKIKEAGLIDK
Procedure, shortened: (§1)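 Filter-binding HAT assay with PCAF, purified HeLa core histones and ³H-acetyl-CoA, run at increasing inhibitor concentrations. Activity compared with a DMSO solvent control.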

[5] = target: T1, Histone acetyltransferase p300; assay: Inhibition of HAT p300 catalytic domain assessed as drug-induced alteration of protein tertiary structure at 2.5 uM by Stern-Volmer plot; design: scale not given: the % may be the effect or the level left
Procedure, shortened: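 p300 HAT domain (1.2 μM) preincubated 2 min at room temperature with 2.5 μM inhibitor in 20 mM Tris-HCl pH 7.5, 0.2 mM EDTA, 100 mM KCl. Acrylamide added stepwise; fluorescence read at 340 nm (excitation 295 nm) at 20 °C. Ksv taken from a Stern–Volmer plot and tryptophan accessibility from a modified Stern–Volmer plot.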

[6] = target: T1, Histone acetyltransferase p300; assay: Binding affinity to HAT p300 catalytic domain by fluorometric titration
Procedure, shortened: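 p300 HAT domain (aa 1284–1673, 6His, from E. coli BL21(DE3) co-expressing SirT2), 1.2 μM, titrated with ligand in 20 mM Tris-HCl pH 7.5, 0.2 mM EDTA, 100 mM KCl. Tryptophan emission read at 340 nm (excitation 295 nm). Kd obtained by nonlinear least-squares fit; ΔFmax taken from a double-reciprocal plot.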

[7] = target: Histone acetyltransferase KAT2B (Homo sapiens) (UniProt Q92831); assay: Inhibition of HAT PCAF up to 40 uM relative to control; design: scale not given: the % may be the effect or the level left; procedure, shortened: as §1
[8] = target: Histone acetyltransferase KAT2B (Homo sapiens) (UniProt Q92831); assay: Inhibition of HAT PCAF up to 10 uM after 2 mins in absence of acetyl-CoA; design: scale not given: the % may be the effect or the level left
Procedure, shortened: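 PCAF preincubated with inhibitor at 10 μM without acetyl-CoA over a time course, then assayed for HAT activity on purified HeLa core histones in triplicate. Activity compared with a DMSO control.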

T1 sequence (Q09472 whole entry, the tested form may be a part): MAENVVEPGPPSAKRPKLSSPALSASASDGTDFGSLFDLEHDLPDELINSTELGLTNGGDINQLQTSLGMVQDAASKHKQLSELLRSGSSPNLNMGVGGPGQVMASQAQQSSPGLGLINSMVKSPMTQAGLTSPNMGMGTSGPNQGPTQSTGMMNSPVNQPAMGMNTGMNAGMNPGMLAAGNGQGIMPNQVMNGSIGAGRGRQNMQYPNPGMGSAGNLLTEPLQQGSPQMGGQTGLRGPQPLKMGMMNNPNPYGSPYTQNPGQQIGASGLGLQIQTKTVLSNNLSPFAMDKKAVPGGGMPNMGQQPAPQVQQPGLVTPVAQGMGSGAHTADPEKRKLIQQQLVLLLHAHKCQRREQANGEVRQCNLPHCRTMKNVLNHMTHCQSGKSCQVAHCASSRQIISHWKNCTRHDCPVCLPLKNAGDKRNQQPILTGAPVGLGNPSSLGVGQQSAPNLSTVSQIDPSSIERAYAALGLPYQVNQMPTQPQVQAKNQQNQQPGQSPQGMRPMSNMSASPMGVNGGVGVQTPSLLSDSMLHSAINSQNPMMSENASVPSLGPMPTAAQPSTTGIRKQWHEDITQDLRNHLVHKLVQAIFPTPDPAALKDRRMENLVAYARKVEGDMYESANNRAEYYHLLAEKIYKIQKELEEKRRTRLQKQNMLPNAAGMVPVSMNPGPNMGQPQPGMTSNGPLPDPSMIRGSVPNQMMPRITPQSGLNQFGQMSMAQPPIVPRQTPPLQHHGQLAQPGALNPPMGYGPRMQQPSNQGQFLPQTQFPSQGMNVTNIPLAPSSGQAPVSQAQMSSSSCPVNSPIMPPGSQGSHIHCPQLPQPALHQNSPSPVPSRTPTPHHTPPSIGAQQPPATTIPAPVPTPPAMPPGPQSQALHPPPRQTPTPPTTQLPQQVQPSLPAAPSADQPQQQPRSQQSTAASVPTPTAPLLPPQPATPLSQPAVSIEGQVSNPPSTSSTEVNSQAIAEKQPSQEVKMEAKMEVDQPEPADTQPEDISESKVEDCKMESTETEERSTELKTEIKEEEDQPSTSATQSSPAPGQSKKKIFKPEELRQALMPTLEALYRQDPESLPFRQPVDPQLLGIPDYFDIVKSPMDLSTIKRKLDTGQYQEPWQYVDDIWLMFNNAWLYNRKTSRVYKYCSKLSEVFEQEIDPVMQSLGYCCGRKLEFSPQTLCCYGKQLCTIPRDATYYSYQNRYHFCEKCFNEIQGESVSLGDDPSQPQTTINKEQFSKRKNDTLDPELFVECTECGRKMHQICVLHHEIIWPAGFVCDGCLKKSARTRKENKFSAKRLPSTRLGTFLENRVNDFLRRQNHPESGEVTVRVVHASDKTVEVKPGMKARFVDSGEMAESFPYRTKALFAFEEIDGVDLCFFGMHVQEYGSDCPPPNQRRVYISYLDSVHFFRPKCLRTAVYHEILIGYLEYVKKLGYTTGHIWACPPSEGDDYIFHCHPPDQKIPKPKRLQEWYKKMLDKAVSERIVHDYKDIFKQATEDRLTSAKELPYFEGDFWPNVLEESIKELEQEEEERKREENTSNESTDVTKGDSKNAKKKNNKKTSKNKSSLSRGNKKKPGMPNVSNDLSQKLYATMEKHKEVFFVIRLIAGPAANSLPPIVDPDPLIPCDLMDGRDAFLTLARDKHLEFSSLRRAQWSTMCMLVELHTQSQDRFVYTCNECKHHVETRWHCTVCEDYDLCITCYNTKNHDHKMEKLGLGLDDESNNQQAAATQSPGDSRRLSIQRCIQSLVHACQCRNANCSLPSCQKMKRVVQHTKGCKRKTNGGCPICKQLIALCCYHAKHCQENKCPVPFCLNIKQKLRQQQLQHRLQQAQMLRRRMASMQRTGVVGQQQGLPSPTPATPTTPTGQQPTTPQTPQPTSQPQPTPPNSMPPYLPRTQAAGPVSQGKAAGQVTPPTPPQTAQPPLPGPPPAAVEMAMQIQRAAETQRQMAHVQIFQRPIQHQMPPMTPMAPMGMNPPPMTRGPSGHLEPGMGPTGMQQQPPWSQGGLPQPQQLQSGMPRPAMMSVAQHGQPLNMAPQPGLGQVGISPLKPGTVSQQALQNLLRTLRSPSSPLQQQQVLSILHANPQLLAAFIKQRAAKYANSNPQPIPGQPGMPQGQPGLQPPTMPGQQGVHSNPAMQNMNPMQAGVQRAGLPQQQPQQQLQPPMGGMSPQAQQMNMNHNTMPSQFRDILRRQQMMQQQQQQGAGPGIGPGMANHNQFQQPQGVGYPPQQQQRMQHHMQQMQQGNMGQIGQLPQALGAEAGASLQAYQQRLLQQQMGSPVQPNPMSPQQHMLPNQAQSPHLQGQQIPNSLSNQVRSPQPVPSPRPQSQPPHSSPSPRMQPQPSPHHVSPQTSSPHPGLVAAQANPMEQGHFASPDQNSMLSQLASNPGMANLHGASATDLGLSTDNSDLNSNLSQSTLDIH

Activity [1]	Ki [2]	Kd [3]	Activity [4]	Activity [5]	Kd [6]	Activity [7]	Activity [8]	Compound
Dose-dependent effect	3.9 µM	5.9 µM	50%	75%	1100 nM	–	–	CC(C)=CC[C@H]1C[C@@]23C[C@@H](CC=C(C)C)C(C)(C)[C@@](CC=C(C)C)(C(=O)C(C(=O)c4ccc(O)c(O)c4)=C2OC1(C)C)C3=O [CAMBOGIN]
Dose-dependent effect	4.9 µM	6.6 µM	–	78%	1800 nM	90%	80%	C=C(C)[C@@H](CC=C(C)C)C[C@@]12C[C@@H](CC=C(C)C)C(C)(C)[C@@](CC=C(C)C)(C(=O)C(C(=O)c3ccc(O)c(O)c3)=C1O)C2=O [GARCINOL]
